Source: ChEMBL document CHEMBL2440088, “A synthetic compound, 4-acetyl-3-methyl-6-(3,4,5-trimethoxyphenyl)pyrano[3,4-c]pyran-1,8-dione, ameliorates ovalbumin-induced asthma” (Bioorg Med Chem, 2013)
Active and inactive are the calls of the source. The calls are words filed in the database; no cut-off is given here.

Key:
[1] = target: Transcription factor p65 (Homo sapiens) (UniProt Q04206); test: Inhibition of TNFalpha/IL4/IL1-beta-induced NFkappaB p65 nuclear translocation in human A549 cells at 50 uM after 15 mins by Western blotting analysis; type: cell-based; details: in the assay text read “after 1 hr” for “after 15 mins”
Sequence of Transcription factor p65 (Homo sapiens) (Q04206 whole entry): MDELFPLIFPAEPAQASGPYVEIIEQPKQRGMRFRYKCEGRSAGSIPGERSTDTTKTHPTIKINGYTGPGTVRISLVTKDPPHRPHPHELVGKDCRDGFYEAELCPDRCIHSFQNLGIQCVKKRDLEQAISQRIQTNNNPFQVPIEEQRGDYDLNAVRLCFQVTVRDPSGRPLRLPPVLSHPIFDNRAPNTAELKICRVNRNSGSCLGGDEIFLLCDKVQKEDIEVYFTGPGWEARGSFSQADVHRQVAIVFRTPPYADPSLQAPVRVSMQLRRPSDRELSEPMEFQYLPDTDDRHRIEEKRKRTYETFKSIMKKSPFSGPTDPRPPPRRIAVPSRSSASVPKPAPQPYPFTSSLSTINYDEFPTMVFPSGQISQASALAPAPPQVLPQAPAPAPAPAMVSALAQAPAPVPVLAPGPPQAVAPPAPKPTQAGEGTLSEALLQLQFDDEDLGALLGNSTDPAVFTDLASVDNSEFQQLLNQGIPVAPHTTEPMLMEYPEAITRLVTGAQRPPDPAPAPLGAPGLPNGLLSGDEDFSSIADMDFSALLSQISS
In short: (§1)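 Nuclear extracts were western blotted for p65 or phospho-STAT6, with bands normalized to PCNA by densitometry over three experiments.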

A549 [2] = test: Cytotoxicity against human A549 cells assessed as cell viability at 50 uM after 24 hrs by MTS assay; type: cell-based; details: a549, 24 h
In short: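 A549 cells were seeded at 2×10⁴ cells per well and grown 24 h at 37 °C, then exposed to 0, 5, 10 or 50 μM for 24 h. MTS reagent was added for a further 4 h and absorbance read at 490 nm; assays were run in triplicate.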

Mus musculus [3] = test: Antiinflammatory activity in ovalbumin-sensitized Balb/c mouse asthma model model assessed as reduction in methacholine-induced airway hyperresponsiveness at 10 mg/kg, ip; type: functional, organism-based; design: dose 10 mg/kg
In short: (§2)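 AHR was read in OVA-sensitized/challenged Balb/c mice (n = 6 per group) 24 h after the final allergen challenge, by barometric whole-body plethysmography. A 3 min baseline came first, then inhalation of methacholine at 50 or 100 mg ml⁻¹, with the read-out as enhanced pause (Penh).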

Mus musculus [4] = test: Antiinflammatory activity in ovalbumin-sensitized Balb/c mouse asthma model model assessed as reduction of airway smooth muscle thickness in lungs at 10 mg/kg, ip by IHC staining; type: functional, organism-based; design: dose 10 mg/kg; details: Muscle tissue
In short: (§3)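 Male Balb/c mice, 6 weeks old and 20-25 g, n = 6 per group, were sensitized ip on days 0 and 14 with 100 μg OVA precipitated with 20 mg aluminum hydroxide in 200 μl PBS. They were challenged intranasally with 1% OVA in 50 μl PBS on days 15, 17, 19, 21, 23 and 25, and sacrificed on day 27.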

Mus musculus [5] = test: Antiinflammatory activity in ovalbumin-sensitized Balb/c mouse asthma model model assessed as reduction of eosinophils, neutrophils, lymphocytes, and macrophages level in BAL fluid at 10 mg/kg, ip; type: functional, organism-based; design: dose 10 mg/kg; in short: as §3
Mus musculus [6] = test: Antiinflammatory activity in ovalbumin-sensitized Balb/c mouse asthma model model assessed as reduction of eosinophils infiltration in lungs at 10 mg/kg, ip by hematoxylin and eosin staining; type: functional, organism-based; design: dose 10 mg/kg; in short: as §3
A549 [7] = test: Inhibition of TNFalpha/IL4/IL1-beta-induced CCL11 secretion in human A549 cells at 5 uM treated 1 hr before TNFalpha/IL4/IL1-beta stimulation measured after 24 hrs by ELISA; type: functional
In short: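 Confluent A549 cells were held in serum-free RPMI for 24 h, pretreated 1 h with 0-50 μM, then stimulated with IL-1β (10 ng ml⁻¹), TNF-α (100 ng ml⁻¹) and IL-4 (100 ng ml⁻¹) for 24 h. Eotaxin in the supernatant was measured by ELISA; three independent experiments were run.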

[8] = target: T1, Signal transducer and activator of transcription 6 (Homo sapiens) (UniProt P42226); test: Inhibition of TNFalpha/IL4/IL1-beta-induced STAT6 phosphorylation in human A549 cells at 50 uM after 15 mins by Western blotting analysis; type: cell-based; details: in the assay text read “after 1 hr” for “after 15 mins”; in short: as §1
T1 sequence (whole entry): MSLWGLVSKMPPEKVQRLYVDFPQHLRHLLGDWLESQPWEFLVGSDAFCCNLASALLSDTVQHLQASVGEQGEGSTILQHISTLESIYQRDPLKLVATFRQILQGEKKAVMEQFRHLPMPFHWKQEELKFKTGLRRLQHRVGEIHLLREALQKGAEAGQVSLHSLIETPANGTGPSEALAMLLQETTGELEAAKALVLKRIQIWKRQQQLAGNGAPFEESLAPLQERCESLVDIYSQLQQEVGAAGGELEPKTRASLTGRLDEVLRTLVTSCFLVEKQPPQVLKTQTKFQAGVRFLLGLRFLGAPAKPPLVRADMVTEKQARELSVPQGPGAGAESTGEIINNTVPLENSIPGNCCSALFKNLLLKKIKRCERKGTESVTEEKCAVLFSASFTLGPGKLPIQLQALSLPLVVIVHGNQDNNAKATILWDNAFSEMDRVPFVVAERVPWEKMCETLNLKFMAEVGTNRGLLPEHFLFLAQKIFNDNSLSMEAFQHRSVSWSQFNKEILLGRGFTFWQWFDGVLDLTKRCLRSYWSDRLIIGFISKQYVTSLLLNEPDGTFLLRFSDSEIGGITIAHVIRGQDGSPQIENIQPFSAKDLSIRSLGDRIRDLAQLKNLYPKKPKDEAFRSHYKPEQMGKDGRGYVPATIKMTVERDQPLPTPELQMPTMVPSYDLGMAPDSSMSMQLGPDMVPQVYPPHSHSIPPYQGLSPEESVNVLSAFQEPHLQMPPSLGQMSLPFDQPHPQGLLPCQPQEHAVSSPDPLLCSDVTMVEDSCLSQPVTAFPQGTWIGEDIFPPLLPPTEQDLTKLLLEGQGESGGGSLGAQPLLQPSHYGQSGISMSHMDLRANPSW

Mus musculus [9] = test: Antiinflammatory activity in ovalbumin-sensitized Balb/c mouse asthma model model assessed as reduction in IgE level in serum at 10 mg/kg, ip after 48 hrs of last dose by ELISA; type: functional, organism-based; design: dose 10 mg/kg; in short: as §3
Mus musculus [10] = test: Antiinflammatory activity in ovalbumin-sensitized Balb/c mouse asthma model model assessed as reduction of goblet cell hyperplasia in lungs at 10 mg/kg, ip by PAS staining; type: functional, organism-based; design: dose 10 mg/kg; in short: as §3
Mus musculus [11] = test: Antiinflammatory activity in ovalbumin-sensitized Balb/c mouse asthma model model assessed as reduction of eosinophils, neutrophils, lymphocytes, and macrophages level in BAL fluid at 1 mg/kg, po; type: functional, organism-based; design: dose 1 mg/kg; in short: as §3
Mus musculus [12] = test: Antiinflammatory activity in ovalbumin-sensitized Balb/c mouse asthma model model assessed as reduction in methacholine-induced airway hyperresponsiveness at 1 mg/kg, po; type: functional, organism-based; design: dose 1 mg/kg; in short: as §2
Mus musculus [13] = test: Antiinflammatory activity in ovalbumin-sensitized Balb/c mouse asthma model model assessed as reduction of goblet cell hyperplasia in lungs at 1 mg/kg, po by PAS staining; type: functional, organism-based; design: dose 1 mg/kg; in short: as §3

Row | SMILES | inhibition [1] | Activity (A549 [2]) | Activity (Mus musculus [3]) | Activity (Mus musculus [4]) | Activity (Mus musculus [5]) | Activity (Mus musculus [6]) | inhibition at 5 µM (A549 [7]) [%] | inhibition [8] | Activity (Mus musculus [9]) | Activity (Mus musculus [10]) | Activity (Mus musculus [11]) | Activity (Mus musculus [12]) | Activity (Mus musculus [13])
1 | COc1cc(-c2cc3c(C(C)=O)c(C)oc(=O)c3c(=O)o2)cc(OC)c1OC | inactive | Non-toxic | Active | Active | Active | Active | 75 | Active | Active | Active |  |  | 
2 | C[C@@H]1C[C@H]2[C@@H]3CCC4=CC(=O)C=C[C@]4(C)[C@@]3(F)[C@@H](O)C[C@]2(C)[C@@]1(O)C(=O)CO |  |  |  |  |  |  |  |  |  |  | Active | Active | Active
